What was measured:
[1] = system: obese or overweight subjects; assay type: in vivo, human
[2] = assay type: in vivo, human; details: week 16; metreleptin 5 mg b.i.d. s.c.
How it was run: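 Predose plasma leptin was measured at week 16 and expressed relative to enrollment concentration. Subjects received a leptin analogue at 5mg b.i.d. s.c., alone or with an amylin analogue at 360 μg b.i.d., each injected separately 15 min before morning and evening meals. Analysis covered the evaluable population; values are mean ± s.e.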

[3] = system: obese or overweight subjects; assay: Clinical study: fasting lipoprotein and glycemic control parameters; assay type: in vivo, human; details: enrollment to week 16, evaluable population, mean ± s.e., SEM
How it was run: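 Fasting glucose, insulin, lipids and HOMA-IR were taken as change from enrollment to week 16 after the 4-week amylin analogue lead-in with a 40% caloric-deficit diet. This was followed by randomized s.c. b.i.d. leptin analogue, amylin analogue, or both, and advice to keep a 20% caloric deficit. Evaluable subjects had completed week 16; values are mean ± s.e.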

[4] = system: nonleptin-deficient obesity; details: doses up to twofold those used in this study; and data on file, Amylin Pharmaceuticals, Inc.; cited from earlier work
[5] = system: obese or overweight subjects; assay: Clinical study: treatment-emergent adverse events, tolerability and withdrawals
[6] = evaluable population, LS mean ± s.e., SEM
[7] = ITT population, lead-in and postrandomization periods

## Metreleptin: recombinant methyl-human leptin (metreleptin)
[1]; day 1 to week 20, evaluable population, LS mean ± s.e., SEM
  Overall rate of weight change: −0.16 ± 0.06 kg/week
[1]; [6]
  Rate of weight change, Day 1 to week 12: −0.23 ± 0.06 kg/week
  Rate of weight change, Week 12 to week 20: −0.02 ± 0.08 kg/week
[1]; evaluable, rounded figures of the discussion
  Weight loss, percent of initial body weight over 24 weeks: ~ 8%
[2]
  Increase of predose leptin concentrations over enrollment concentrations: 13- to 16 fold
[3]
  Change in HOMA-IR: −0.10 ± 0.29
[3]; fasting serum
  Change in insulin: −0.6 ± 1.1 μIU/ml
[3]; fasting
  Change in HDL: 1.7 ± 1.5 mg/dL
  Change in LDL: 1.1 ± 5.1 mg/dL
  Change in blood glucose: 0.7 ± 1.7 mg/dL
  Change in total cholesterol: 2.7 ± 5.8 mg/dL
  Change in triglycerides: 5.7 ± 13.5 mg/dL
[4]
  Weight loss in previous monotherapy trials: failed to show significant weight loss
[5]; [7]
  Back pain: 0 (0.0) n (%)
  Constipation: 1 (3.7) n (%)
  Diarrhea: 0 (0.0) n (%)
  Headache: 2 (7.4) n (%)
  Hypersensitivity: 2 (7.4) n (%)
  Influenza: 1 (3.7) n (%)
  Injection site adverse events: 18 (66.7) n (%)
  Nasopharyngitis: 2 (7.4) n (%)
  Nausea: 7 (25.9) n (%)
  Streptococcal pharyngitis: 0 (0.0) n (%)
  Vomiting: 2 (7.4) n (%)
[5]; through week 20, randomized/ITT population
  Withdrew during randomized treatment, reason: Adverse event: 3 (11) n (%)
